Measurements from ChEMBL document CHEMBL4152257, “Discovery of novel β-carboline/acylhydrazone hybrids as potent antitumor agents and overcome drug resistance” (Eur J Med Chem, 2018).

Assays:
[1] = test system: MCF7; test: Antiproliferative activity against human MCF7 cells at 1 uM after 48 to 72 hrs by MTT assay relative to control; assay type: functional
How it was run: (§1)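 Single-concentration screen in the MTT proliferation assay: log-phase cells seeded and allowed to adhere, exposed to compound at 1 µM for 48 h or 72 h, MTT added for 2-3 h, formazan dissolved in DMSO; percent inhibition versus control.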

[2] = test system: MDA-MB-231; test: Antiproliferative activity against human MDA-MB-231 cells at 1 uM after 48 to 72 hrs by MTT assay relative to control; assay type: functional; how it was run: as §1
[3] = test system: Raji; test: Antiproliferative activity against human Raji cells at 1 uM after 48 to 72 hrs by MTT assay relative to control; assay type: functional; how it was run: as §1
[4] = test system: NCI-H460; test: Antiproliferative activity against human H460 cells at 1 uM after 48 to 72 hrs by MTT assay relative to control; assay type: functional; how it was run: as §1
[5] = test system: NCI-H460; test: Antiproliferative activity against human H460 cells after 48 to 72 hrs by MTT assay; assay type: functional, cell-based
How it was run: (§2)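 Cells in log phase seeded and allowed to adhere, then exposed to graded compound concentrations for 48 h or 72 h; MTT added for a further 2-3 h, formazan dissolved in DMSO. IC50 taken from dose-response curves; mean ± SD of at least three independent experiments.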

[6] = test system: MCF7; test: Antiproliferative activity against human MCF7 cells after 48 to 72 hrs by MTT assay; assay type: functional, cell-based; how it was run: as §2
[7] = test system: Raji; test: Antiproliferative activity against human Raji cells after 48 to 72 hrs by MTT assay; assay type: functional, cell-based; how it was run: as §2
[8] = test system: A549; test: Antiproliferative activity against human A549 cells after 48 to 72 hrs by MTT assay; assay type: functional, cell-based; how it was run: as §2
[9] = Resistance index, ratio of IC50 for human A549/TR cells to IC50 for human A549 cells; assay type: functional
[10] = test system: A549/TR; test: Antiproliferative activity against human A549/TR cells after 48 to 72 hrs by MTT assay; assay type: functional, cell-based; how it was run: as §2
[11] = test system: A2780S; test: Antiproliferative activity against human A2780S cells after 48 to 72 hrs by MTT assay; assay type: functional, cell-based; how it was run: as §2
[12] = test system: A2780/Taxol; test: Antiproliferative activity against human A2780T cells after 48 to 72 hrs by MTT assay; assay type: functional, cell-based; how it was run: as §2
[13] = Resistance index, ratio of IC50 for human A2780T cells to IC50 for human A2780S cells; assay type: functional
[14] = test system: NCI-H460; test: Antitumor activity against human H460 cells xenografted in athymic nude Balb/C mouse assessed as tumor growth inhibition at 30 mg/kg, ip administered once per week measured every two days relative to control; assay type: functional; conditions: 48 h, read-out: TGI
How it was run: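 Nude mice (5-6 weeks old, female) implanted sc in right flank with 5 × 10^6 H460 cells in HBSS; at 100 mm3 tumours, randomised 6 per group to vehicle, oral 100 mg/kg three times weekly, or ip 30 mg/kg once weekly. Tumour volume by caliper every 2 days as (π/6) × length × width²; body weight recorded; inhibition from tumour weights versus control.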

[15] = test system: Mus musculus; test: Toxicity in athymic nude Balb/C mouse xenografted with human H460 cells assessed as body weight loss at 30 mg/kg, ip administered once per week measured every 2 days; assay type: organism-based; conditions: in vivo, 48 h
How it was run: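 Nude mice, 5-to-6-week-old females, given 5 × 10^6 H460 cells sc in right flank in HBSS; at 100 mm3 tumour volume randomized, 6 per group. Vehicle; oral 100 mg/kg three times weekly; or ip 30 mg/kg once weekly. Toxicity signs and mortality observed daily; body weight measured every 2 days.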

SMILES	inhibition at 1 µM [1]	inhibition at 1 µM [2]	inhibition at 1 µM [3]	inhibition at 1 µM [4]	IC50 [5]	IC50 [6]	IC50 [7]	IC50 [8]	Ratio IC50 [9]	IC50 [10]	IC50 [11]	IC50 [12]	Ratio IC50 [13]	inhibition in vivo at 30 mg/kg [14]	Activity [15]
O=C(N/N=C/c1cccc(OCc2ccc([N+](=O)[O-])cc2)c1)c1cc2c(cn1)[nH]c1ccccc12	32.8%	20.2%	56.7%	38.4%	1040 nM	8.3 µM	3020 nM	–	–	–	–	–	–	–	–
c1ccc(OCc2nnc(-c3cc4c(cn3)[nH]c3ccccc34)o2)cc1	-5.47%	7.42%	1.69%	4.84%	–	–	–	–	–	–	–	–	–	–	–
O=C(N/N=C/c1c[nH]c2ccccc12)c1cc2c(cn1)[nH]c1ccccc12	6.31%	7.1%	8.66%	16.2%	–	–	–	–	–	–	–	–	–	–	–
O=C(N/N=C/c1cccc(OCc2ccc(Br)cc2)c1)c1cc2c(cn1)[nH]c1ccccc12	50.4%	31.8%	58.7%	52.8%	2420 nM	7.22 µM	6740 nM	–	–	–	–	–	–	–	–
Cc1ccccc1COc1cccc(/C=N/NC(=O)c2cc3c(cn2)[nH]c2ccccc23)c1	18.2%	24.8%	36%	29.4%	–	–	–	–	–	–	–	–	–	–	–
O=C(N/N=C/c1cccc(OCc2ccc(C(F)(F)F)cc2)c1)c1cc2c(cn1)[nH]c1ccccc12	38.4%	24.4%	51.2%	23.4%	7490 nM	6.6 µM	2040 nM	–	–	–	–	–	–	–	–
N#Cc1cccc(COc2cccc(/C=N/NC(=O)c3cc4c(cn3)[nH]c3ccccc34)c2)c1	17.9%	21.9%	24.1%	12.8%	–	–	–	–	–	–	–	–	–	–	–
O=C(N/N=C/c1cccc(OCc2ccc(Cl)cc2)c1)c1cc2c(cn1)[nH]c1ccccc12	24.3%	30.7%	56.7%	40.4%	5020 nM	8.62 µM	5020 nM	–	–	–	–	–	–	–	–
CN(Cc1ccccc1)Cc1nnc(-c2cc3c(cn2)[nH]c2ccccc23)o1	-1.84%	-3.26%	16.3%	3.74%	–	–	–	–	–	–	–	–	–	–	–
COc1ccc(COc2cccc(/C=N/NC(=O)c3cc4c(cn3)[nH]c3ccccc34)c2)cc1	37%	23.6%	52%	38.6%	2840 nM	9.37 µM	2340 nM	–	–	–	–	–	–	–	–
O=C(N/N=C/c1cccc(Oc2ccccc2)c1)c1cc2c(cn1)[nH]c1ccccc12	-18.6%	6.76%	2.06%	22.1%	–	–	–	–	–	–	–	–	–	–	–
CC(=O)O[C@H]1C(=O)[C@@]2(C)[C@H]([C@H](OC(=O)c3ccccc3)[C@]3(O)C[C@H](OC(=O)[C@H](O)[C@@H](NC(=O)c4ccccc4)c4ccccc4)C(C)=C1C3(C)C)[C@]1(OC(C)=O)CO[C@@H]1C[C@@H]2O [PACLITAXEL]	–	–	–	–	–	–	–	23.2 nM	32.76	759 nM	18.9 nM	73 µM	3852.53	65.2%	< 5%
C/C(=N\NC(=O)c1cccc(S(=O)(=O)N2CCOCC2)c1)c1cc(Cl)ccc1O	59.3%	41.3%	51.7%	43.2%	470 nM	0.62 µM	980 nM	–	–	–	–	–	–	–	–
O=Cc1ccc(OCc2nnc(-c3cc4c(cn3)[nH]c3ccccc34)o2)cc1	-2.52%	2.98%	9.17%	6.63%	–	–	–	–	–	–	–	–	–	–	–
CC[C@]1(O)C[C@@H]2CN(CCc3c([nH]c4ccccc34)[C@@](C(=O)OC)(c3cc4c(cc3OC)N(C)[C@H]3[C@@](O)(C(=O)OC)[C@H](OC(C)=O)[C@]5(CC)C=CCN6CC[C@]43[C@@H]65)C2)C1 [VINBLASTINE]	–	–	–	–	–	–	–	19.5 nM	12.72	248 nM	15.7 nM	16.9 µM	1073.76	–	–
COC(=O)c1ccc(COc2cccc(/C=N/NC(=O)c3cc4c(cn3)[nH]c3ccccc34)c2)cc1	56.4%	31.8%	63.8%	25.9%	1170 nM	1.64 µM	3880 nM	–	–	–	–	–	–	–	–

SMILES	inhibition at 1 µM [1]	inhibition at 1 µM [2]	inhibition at 1 µM [3]	inhibition at 1 µM [4]	IC50 [5]	IC50 [6]	IC50 [7]	IC50 [8]	Ratio IC50 [9]	IC50 [10]	IC50 [11]	IC50 [12]	Ratio IC50 [13]	inhibition in vivo at 30 mg/kg [14]	Activity [15]
O=C(N/N=C/c1cccc(OCc2ccc(F)cc2)c1)c1cc2c(cn1)[nH]c1ccccc12	23.6%	27.2%	48%	29.7%	–	–	–	–	–	–	–	–	–	–	–
COc1cc2c(c(OC)c1OC)-c1ccc(OC)c(=O)cc1[C@@H](NC(C)=O)CC2 [COLCHICINE]	–	–	–	–	–	–	–	–	60.41	167 nM	21.9 nM	35.6 µM	1630.02	–	–
O=C(N/N=C/c1cccc(OCc2ccccc2)c1)c1cc2c(cn1)[nH]c1ccccc12	23.1%	25.6%	50.2%	29.7%	6520 nM	3.56 µM	2620 nM	–	–	–	–	–	–	–	–
Cc1cccc(COc2cccc(/C=N/NC(=O)c3cc4c(cn3)[nH]c3ccccc34)c2)c1	26.3%	22.7%	33.2%	27.4%	–	–	–	–	–	–	–	–	–	–	–
O=C(N/N=C/c1ccc2ccccc2c1)c1cc2c(cn1)[nH]c1ccccc12	35.7%	21.8%	51.8%	40.7%	5710 nM	14.9 µM	2040 nM	–	–	–	–	–	–	–	–
O=C(N/N=C/c1cccc(OCc2cccc(F)c2)c1)c1cc2c(cn1)[nH]c1ccccc12	17.1%	16.5%	40.4%	21.7%	–	–	–	–	–	–	–	–	–	–	–
O=C(N/N=C/c1cccc(OCc2ccccc2Cl)c1)c1cc2c(cn1)[nH]c1ccccc12	36.2%	28.6%	56.3%	45.4%	1270 nM	2.32 µM	3020 nM	–	–	–	–	–	–	–	–
O=C(N/N=C/c1ccc(-c2ccccc2)cc1)c1cc2c(cn1)[nH]c1ccccc12	36.6%	29.3%	62.5%	44.3%	3640 nM	4.56 µM	1040 nM	–	–	–	–	–	–	–	–
O=Cc1cccc(OCc2nnc(-c3cc4c(cn3)[nH]c3ccccc34)o2)c1	26.8%	9.83%	17.7%	13.9%	–	–	–	–	–	–	–	–	–	–	–
Cc1ccc(COc2cccc(/C=N/NC(=O)c3cc4c(cn3)[nH]c3ccccc34)c2)cc1	53.5%	28.7%	45%	29.2%	2180 nM	5.24 µM	4060 nM	–	–	–	–	–	–	–	–
N#Cc1ccccc1COc1cccc(/C=N/NC(=O)c2cc3c(cn2)[nH]c2ccccc23)c1	15.1%	20.7%	37.4%	15.5%	–	–	–	–	–	–	–	–	–	–	–
COc1ccc(/C=N/NC(=O)c2cc3c(cn2)[nH]c2ccccc23)cc1OCc1ccccc1	-6.31%	22.2%	25.8%	20.7%	–	–	–	–	–	–	–	–	–	–	–
O=C(N/N=C/c1cccc(OCc2cccc(Cl)c2)c1)c1cc2c(cn1)[nH]c1ccccc12	22.4%	15.6%	48.2%	31.9%	–	–	–	–	–	–	–	–	–	–	–
O=C(N/N=C/c1cccc(O)c1)c1cc2c(cn1)[nH]c1ccccc12	-13.8%	8.13%	9.69%	5.08%	–	–	–	–	–	–	–	–	–	–	–
O=C(N/N=C/c1cccc(OCc2ccccc2F)c1)c1cc2c(cn1)[nH]c1ccccc12	46.2%	24.7%	54.3%	43.2%	1360 nM	6.5 µM	2940 nM	–	–	–	–	–	–	–	–
